From paper PMC2697266 (Nature, 2009) come the findings set out here.

Assay [1] concerns Ezh2 or Suz12, H3K27me3 at Hox-A clusters. Nature of the assay: ChIP, polycomb factors and H3K27me3 at Hox-A cluster. The format is cell-based, murine. The settings on record: NJL-infected progenitors, qualitative. A digest of the protocol:
(§1)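 Mouse Lin- marrow cells were cytokine-stimulated, retrovirally transduced, selected with 1μg/mL puromycin and kept in SCF-only medium. ChIP used 1∼2 million cells for histone marks and 2∼3 million for other factors (p300 antibody 10μg). Equal nonspecific IgG served as antibody control and Chr8Int as negative locus. Triplicate SYBR qPCR gave % of input and fold over IgG.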

The test system of assay [2] is WDR5, RBBP5, and MLL2 on Hoxa9. Nature of the assay: ChIP, WDR5, RBBP5 and MLL2 on Hoxa9. It is filed as cell-based, murine. The settings on record: marrow progenitors 15 days after transduction; qualitative. The method, boiled down: as §1
Assay [3] concerns p300 on Hoxa9. Nature of the assay: ChIP, p300 recruitment on Hoxa9. The format is cell-based, murine. The settings on record: 15 days after transduction; qualitative. The method, boiled down:
as §1

Assay [4] concerns mice transplanted with transduced bone marrow progenitors. Nature of the assay: Murine bone marrow transplantation leukemogenic assay. It is filed as in vivo. The settings on record: 12 mice. A digest of the protocol:
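Lin- marrow from femur and tibia (balb/C or b/6) was prestimulated 2-3 days with SCF, 5ng/mL FLT3 ligand, IL3 and IL6. Cells were infected with MSCV retrovirus encoding 3xFLAG fusion or empty vector. 100,000 cells were injected via tail vein into sublethally irradiated syngeneic mice, 12 per group, and leukemia kinetics were followed.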

Assay [5] has as its system H3K27ac on Hoxa9. Nature of the assay: ChIP, Hoxa9-associated H3 acetylation. The format is cell-based, murine. The settings on record: marrow progenitors 15 days after transduction, NJL-transduced cells. The method, boiled down:
as §1

Assay [6] concerns H3K4me3 or H3. Nature of the assay: CoIP in transiently transfected 293 cells. It is filed as binding. The settings on record: qualitative. The method, boiled down: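 Nuclei underwent limited micrococcal nuclease digestion to release mainly mononucleosomes, and insoluble material was removed by centrifugation. Supernatant was incubated with FLAG- or HA-agarose, or with magnetic beads coupled to anti-H3K4me3 or control antibodies. After extensive washing, precipitated proteins were analysed by immunoblot.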

B1: NJL: NUP98 amino acids 1-514 fused to amino acids 1489-1690 of JARID1A transcript variant 1 (protein)
chain: MFNKSFGTPFGGGTGGFGTTSTFGQNTGFGTTSGGAFGTSAFGSSNNTGGLFGNSQTKPGGLFGTSSFSQPATSTSTGFGFGTSTGTANTLFGTASTGTSLFSSQNNAFAQNKPTGFGNFGTSTSSGGLFGTTNTTSNPFGSTSGSLFGPSSFTAAPTGTTIKFNPPTGTDTMVKAGVSTNISTKHQCITAMKEYESKSLEELRLEDYQANRKGPQNQVGAGTTTGLFGSSPATSSATGLFSSSTTNSGFAYGQNKTAFGTSTTGFGTNPGGLFGQQNQQTTSLFSKPFGQATTTQNTGFSFGNTSTIGQPSTNTMGLFGVTQASQPGGLFGTATNTSTGTAFGTGTGLFGQTNTGFGAVGSTLFGNNKLTTFGSSTTSAPSFGTTSGGLFGNKPTLTLGTNTNTSNFGFGTNTSGNSIFGSKPAPGTLGTGLGAGFGTALGAGQASLFGNNQPKIGGPLGTGAFGAPGFNTTTATLGFGAPQAPVALTDPNASAAQQAVLQQHINSLTYSPFGMEEKPLKVKGKDSSEKKRKRKLEKVEQLFGEGKQKSKELKKMDKPRKKKLKLGADKSKELNKLAKKLAKEEERKKKKEKAAAAKVELVKESTEKKREKKVLDIPSKYDWSGAEESDDENAVCAAQNCQRPCKDKVDWVQCDGGCDEWFHQVCVGVSPEMAENEDYICINCAKKQGPVSPGPAPPPSFIMSYKLPMEDLKETS
modifications: left off: 3xFLAG, N-terminal, kept
In the case of B1, the “restriction of polycomb factors (Ezh2 or Suz12)” value in assay [1] is on record as “restricted within Hoxa11-a13”. Further, in assay [2], the “WDR5, RBBP5, and MLL2 on Hoxa9” value is reported as “high levels”. The “p300 recruitment on Hoxa9” value in assay [3] is given as “recruitment of p300”. For the same molecule, the “average time to death of AML” value in assay [4] came out at 69 days. Besides, the “elevation of H3K27ac on Hoxa9” value in assay [5] is reported as > 2,000 fold. Besides, the “association with H3K4me3 or H3” value in assay [6] is “associated with H3K4me3 or H3”.
